# Source: PubChem BioAssay (several laboratories)
# p97 inhibitor – inhibitors of human p97 ATPase, primary screen, biochemical | Transitional endoplasmic reticulum ATPase (Homo sapiens), P55072 | recombinant p97 ATPase, Kinase-Glo ATP luminescence, 3 h | inhibition, % at 8 µM | 0.42% of 220,000 active | AID 1481, 2009; in the data active = inhibition above about 15%
# RanGTP-Imp inh – inhibitors of RanGTP-importin-beta interaction, primary screen, biochemical, FRET, CFP-Ran, YFP-importin-beta, homogeneous. inhibition, % (concentration not given with the values). Ran GTPase (GTP-bound) - importin-beta complex. cell-free CFP-Ran/YFP-importin-beta FRET ratio. 1.1% of 300,000 active. AID 2216, 2009;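 active = more than half of the replicate wells show a fall in the fluorescence ratio signal beyond about 16%, limit read from the data, passing the limit was not always enough; inconclusive = exactly half of the replicate wells pass the set limit; inactive = fewer than half of replicates pass the limit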
# Hck-Nef inh – inhibitors of Nef-activated human Hck kinase, primary screen, biochemical, Z-Lyte FRET, 384-well, Hck-YEEI | Recombinant Hck-YEEI plus Nef, Z-Lyte FRET kinase assay | inhibition, % at 20 µM | 0.68% of 220,000 active | AID 463187, 2010;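 active = Hck-Nef kinase inhibition above about 50%, limit read from the data; inactive = inhibition below that limit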
# Target sequence (P08631 whole entry, looked up): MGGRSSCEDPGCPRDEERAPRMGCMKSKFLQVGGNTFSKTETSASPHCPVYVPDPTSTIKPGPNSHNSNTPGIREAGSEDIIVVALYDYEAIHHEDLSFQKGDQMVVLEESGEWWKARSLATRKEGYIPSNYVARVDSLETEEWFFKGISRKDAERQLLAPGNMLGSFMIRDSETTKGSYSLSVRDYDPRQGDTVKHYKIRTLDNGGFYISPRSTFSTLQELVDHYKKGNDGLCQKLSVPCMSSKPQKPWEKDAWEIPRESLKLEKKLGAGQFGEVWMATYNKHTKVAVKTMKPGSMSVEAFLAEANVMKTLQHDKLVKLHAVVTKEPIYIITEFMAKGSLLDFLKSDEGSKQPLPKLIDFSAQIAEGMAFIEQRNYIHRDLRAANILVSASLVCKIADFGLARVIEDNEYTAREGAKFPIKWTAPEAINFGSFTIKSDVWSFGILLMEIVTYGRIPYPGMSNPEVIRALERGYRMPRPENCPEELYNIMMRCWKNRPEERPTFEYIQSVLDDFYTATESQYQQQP
# Tb hexokinase – Trypanosoma brucei hexokinase 1 inhibitors, primary screen, biochemical, G6PDH-coupled NADH absorbance, MLSCN library | inhibition, % at 10 µM | recombinant TbHK1, G6PDH-coupled NADH A340 | 0.11% of 220,000 active | hexokinase 1 [Trypanosoma brucei];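 active = inhibition of 50% or more in the single-dose primary screen; inactive = inhibition below 50%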
# Runt-SMMHC FRET – inhibitors of RUNX1 Runt–CBFb-SMMHC binding, primary screen, biochemical, FRET, Cerulean-Runt, Venus-CBFb-SMMHC, uHTS | Cerulean-Runt/Venus-CBFb-SMMHC FRET ratio 530/480, 1 h | inhibition, % at 20 µM | 0.74% of 220,000 active | AID 1434, 2008;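 active = mean inhibition across duplicate retests at 20 µM reaching about 50%, limit read from the data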;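 note: inhibitors lower the FRET ratio by blocking Runt binding to CBFb-SMMHC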
# Runt-CBFb FRET – inhibitors of RUNX1 Runt–CBFb binding, primary screen, biochemical, FRET, Cerulean-Runt, Venus-CBFb, uHTS; Runt-related transcription factor 1 (Homo sapiens) + Core-binding factor subunit beta …; Cerulean-Runt/Venus-CBFb FRET ratio 530/480, 1 h; inhibition, % at 20 µM; 0.46% of 220,000 active; AID 1496, 2009;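 active = inhibition over about 50% at 20 µM in the single-dose screen, limit read from the data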
#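 Doses: 20 µM compound in 1% DMSO | Material: Cerulean-labeled Runt domain protein | Amount: Each fluorescent fusion protein 100 nM | Schedule: Two 1 h room-temperature incubations shielded from light | Measured by: FRET fluorescence | Evaluation: Loss of energy transfer signal | Controls: Unlabeled CBFb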
# Hck Nef conf – retest of Hck:Nef kinase inhibitor hits, confirmation, biochemical, Z-Lyte FRET, 384-well, p-Tyr peptide counterscreen; shares compounds with Hck-Nef inh; AID 463188, 2010; calls only at 10 µM; Recombinant Hck-YEEI:Nef, Z-Lyte FRET kinase assay; 28% of 1,300 active;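 active = average inhibition of at least 50%, with Z-scores no higher than 3 in both the phospho-tyrosine peptide and fluorescence counterscreens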
# A number is an active result; i = inactive; ? = inconclusive; nt = no result given; + = active, no number. In the library only some 2.1% were active in any assay of this set; here they are far more common.
SMILES,p97 inhibitor,RanGTP-Imp inh,Hck-Nef inh,Tb hexokinase,Runt-SMMHC FRET,Runt-CBFb FRET,Hck Nef conf
Cc1cc2c(n1-c1ccc(Br)cc1)CC(C)(C)CC2=O,i,i,99.3,i,i,i,i
Cc1cccc(Nc2sc(C(=O)c3cc4cc(Cl)ccc4o3)c(N)c2C#N)c1,i,i,56,i,i,i,i
CCn1nc(NS(=O)(=O)c2ccc([N+](=O)[O-])cc2)c2cc3cccc(C)c3nc21,nt,i,nt,nt,nt,nt,nt
Cc1cccn2c(=O)c3cc(C(=O)N4COCC4(C)C)n(Cc4ccccc4)c3nc12,nt,i,nt,nt,nt,nt,nt
CCCn1nc(NC(=O)c2ccncc2)c2cc3ccccc3nc21,i,i,i,i,i,i,nt
Nc1nc(Nc2ccccc2)nc2c1ncn2[C@@H]1O[C@H](CO)[C@@H](O)[C@H]1O,nt,i,nt,nt,nt,nt,nt
COc1ccc(OC)c(NC(=O)Cn2nc(C)c3ccccc3c2=O)c1,nt,i,nt,nt,nt,nt,nt
COc1cc(OC)c(OC)cc1CN1CCN(Cc2ccco2)CC1,nt,i,nt,nt,nt,nt,nt
O=C(NC(=O)c1ccc(Cl)cc1)Nc1ccc(-c2cnco2)cc1,i,i,60.2,i,i,i,i
COC(=O)Cc1cc(=O)oc2cc(O)ccc12,i,69.2,102.3,i,92.2,80.1,nt
COc1cc(/C=C/C(=O)OCC(=O)Nc2ccc(C)cc2[N+](=O)[O-])ccc1O,i,i,59.9,i,i,i,i
CCOC(=O)N1CCN(C(=O)c2ccc3c(=O)n(-c4ccc(F)cc4)c(=S)[nH]c3c2)CC1,i,i,53.2,i,i,i,i
O=C(O)C1CSC(c2ccco2)N1 (configuration not stated),i,i,i,i,i,i,nt
O=C1N=c2ccccc2=C1c1sc(Nc2ccc(O)cc2)nc1O,i,nt,86.5,i,i,i,+
COc1ccc(-c2cc(=O)oc3cc(OCC(C)=O)ccc23)cc1,i,i,i,i,i,i,nt
Cc1[nH][nH]c(=O)c1C(c1c(C)[nH][nH]c1=O)c1cn(C)c2ccccc12,i,nt,92,i,i,i,+
CCCCC(CC)Cn1c2nc3ccccc3nc2c2c(=N)oc(C)nc21 (configuration not stated),i,i,57,i,i,i,i
COc1cccc(C2C(C#N)=C(N)Oc3cc(N)ccc32)c1OC (configuration not stated),i,105,i,i,100,72,nt
COc1ccc(-c2cc(=O)oc3cc(OCC(=O)c4cccc([N+](=O)[O-])c4)ccc23)cc1,i,i,80,i,i,i,i
CN(C)C(CNC(=O)c1ccc(S(=O)(=O)Nc2cccc(C(F)(F)F)c2)cc1)c1ccco1 (configuration not stated),nt,i,nt,nt,nt,nt,nt
CC1=C(C#N)C(=O)NC(=O)/C1=C\c1ccc(-c2cc(C)c(C)cc2[N+](=O)[O-])o1,i,i,90.8,i,i,i,+
CCS/C(N)=N/N=C/c1cc(C)ccc1O,i,i,51,i,i,i,i
CC(C)OC(=O)Cn1nc(C(c2ccccc2)c2ccccc2)oc1=O,nt,i,nt,nt,nt,nt,nt
O=C(CSc1nnc(CNC(=O)c2cccc(C(F)(F)F)c2)o1)NC1CCCCC1,nt,i,nt,nt,nt,nt,nt
Oc1c(C=NCc2ccccc2)sc2ccccc12,i,?,i,i,64,i,nt
SMILES,p97 inhibitor,RanGTP-Imp inh,Hck-Nef inh,Tb hexokinase,Runt-SMMHC FRET,Runt-CBFb FRET,Hck Nef conf
COc1ccccc1C(=O)N1CCN(Cc2ccc3c(c2)OCO3)CC1,i,?,i,i,i,i,nt
Cc1ccccc1C(=O)O/N=C(\N)Cc1cccs1,nt,i,nt,nt,nt,nt,nt
Cc1ccc(NC(=O)C2CC(=O)N(C(C)C)C2)cc1C (configuration not stated),nt,i,nt,nt,nt,nt,nt
Cc1cccn2c(=O)c3cc(C(=O)NC4CCCCC4C)n(C)c3nc12 (configuration not stated),nt,i,nt,nt,nt,nt,nt
CCOc1ccccc1N=c1oc2cc(O)ccc2cc1C(=O)NCC1CCCO1 (configuration not stated),i,180,59,i,59,53,nt
O=C(CSC(=S)N1CCCC1)N1CCN(S(=O)(=O)c2cccc([N+](=O)[O-])c2)CC1,nt,i,nt,nt,nt,nt,nt
CCOC(=O)c1cc(CC)sc1NC(=O)CN1CCN(C(=O)c2ccco2)CC1,nt,i,nt,nt,nt,nt,nt
CCC(C)NC(=O)c1cc2c(=O)n3cccc(C)c3nc2s1 (configuration not stated),nt,i,nt,nt,nt,nt,nt
Cc1nc(Nc2ccc(C(=O)O)cc2)sc1-c1ccccc1,i,i,56,i,i,i,i
C[C@H]1CCC(=O)N([C@H](CN=[N+]=[N-])Cc2ccccc2)CC1,nt,i,nt,nt,nt,nt,nt
CSc1ccccc1NC(=O)COC(=O)CCc1ccccc1,nt,i,nt,nt,nt,nt,nt
COc1ccc2nc(/C(C#N)=C\c3ccc(C(=O)O)cc3)[nH]c2c1,i,i,i,i,i,i,nt
Cc1cc(C)cc(C(=O)NCCC(=O)N2CCC3(CC2)NCCc2[nH]cnc23)c1,nt,i,nt,nt,nt,nt,nt
O=c1c2c3c(sc2[nH]c(=S)n1Cc1ccco1)CCC3,i,i,81,i,i,i,i
C=CCn1cc(/C=C2/NC(=O)NC2=O)c2ccccc21,i,i,61.2,i,i,i,i
COc1ccc(-c2cn(CCC(=O)NCc3ccc(C)cc3)c(CCN)n2)cc1,nt,i,nt,nt,nt,nt,nt
CN(C)Cc1c(O)ccc2oc(Cc3ccccc3)cc12,i,i,i,i,i,i,nt
COc1cc(C(=O)Nc2c(C(=O)O)[nH]c3ccc(Br)cc23)cc(OC)c1OC,nt,i,nt,nt,nt,nt,nt
COc1ccc(-c2cc3ccccc3oc2=O)cc1NC(=O)c1ccc(Br)o1,i,?,77,i,i,i,i
O=C(NCc1ccccc1)C12CC3CC(CC(C3)C1)C2,i,i,i,i,i,i,nt
CCOCCCn1c(=N)c(C(=O)NCCN2CCOCC2)cc2c(=O)n3cccc(C)c3nc21,i,nt,133,i,nt,nt,nt
COc1ccc(CCn2c(=N)c(S(=O)(=O)c3ccc(Cl)cc3)cc3c(=O)n4ccccc4nc32)cc1,nt,i,nt,nt,nt,nt,nt
